Experiments:
[1] = biological target: T1, Trehalose-phosphatase (Brugia malayi) (UniProt A8NS89); assay: Inhibition of Brugia malayi T6PP using T6P as substrate assessed as fraction of enzyme unbound with compound by measuring ratio of initial velocities of T6P substrate hydrolysis in presence and absence of compound at 1 mM […] by BioMol green dye based HTS assay
T1 sequence (whole entry): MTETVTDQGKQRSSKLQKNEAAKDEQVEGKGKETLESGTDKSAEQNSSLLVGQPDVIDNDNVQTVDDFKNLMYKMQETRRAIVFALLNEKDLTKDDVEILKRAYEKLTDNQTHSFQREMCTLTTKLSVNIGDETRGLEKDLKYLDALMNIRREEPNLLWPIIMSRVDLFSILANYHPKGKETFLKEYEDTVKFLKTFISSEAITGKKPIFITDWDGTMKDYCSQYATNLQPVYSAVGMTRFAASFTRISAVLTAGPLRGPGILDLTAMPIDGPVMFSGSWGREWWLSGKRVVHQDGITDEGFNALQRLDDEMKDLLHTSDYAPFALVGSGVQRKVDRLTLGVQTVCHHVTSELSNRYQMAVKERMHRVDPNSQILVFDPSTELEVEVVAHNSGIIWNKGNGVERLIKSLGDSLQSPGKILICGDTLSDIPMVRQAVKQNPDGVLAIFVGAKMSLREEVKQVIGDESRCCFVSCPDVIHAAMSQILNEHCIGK

[2] = tested on: Salmonella enterica subsp. enterica serovar Typhimurium; assay: Inhibition of Salmonella typhimurium T6PP using T6P as substrate assessed as fraction of enzyme unbound with compound by measuring ratio of initial velocities of T6P substrate hydrolysis in presence and absence of compound at 1 mM after 5 mins by BioMol green dye based HTS assay
Method in brief: (§1)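 Freshly purified St-T6PP or Sb-T6PP (5–25 nM) in 50 mM Hepes pH 7.5, 25 mM NaCl, 2 mM MgCl₂, 5% glycerol at 25 °C. T6P at half saturation (Km) for each enzyme. Hydrolysis rate was compared with and without 1 mM inhibitor; phosphate read at 625 nm after 30 min incubation. The ratio VI/V gives the fraction of enzyme not inhibitor-bound.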

[3] = tested on: Ascaris suum; assay: Inhibition of Ascaris suum T6PP using T6P as substrate assessed as fraction of enzyme unbound with compound by measuring ratio of initial velocities of T6P substrate hydrolysis in presence and absence of compound at 1 mM after 5 mins by BioMol green dye based HTS assay
Method in brief: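 T6P is at half saturation ([T6P] = Km), with and without 1 mM inhibitor, at 25 °C. Released phosphate is detected with dye (30 min incubation) by A625. The reported value is V_I/V, the initial-velocity ratio.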

[4] = tested on: Shigella boydii; assay: Inhibition of Shigella boydii T6PP using T6P as substrate assessed as fraction of enzyme unbound with compound by measuring ratio of initial velocities of T6P substrate hydrolysis in presence and absence of compound at 1 mM after 5 mins by BioMol green dye based HTS assay; method in brief: as §1
[5] = biological target: T2, Trehalose-phosphatase (Brugia malayi, UniProt A8NS89); assay: Reversible competitive inhibition of Brugia malayi T6PP using T6P as substrate by Lineweaver-Burk plot analysis
T2 sequence (A8NS89 whole entry): T1 sequence (whole entry)

[6] = biological target: T2, Trehalose-phosphatase; assay: Competitive inhibition of Brugia malayi T6PP using T6P as substrate by Lineweaver-Burk plot analysis
Method in brief: (§2)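 Continuous phosphate-release assay (EnzChek, MESG/purine nucleoside phosphorylase) at 25 °C. Initial velocities of T6P hydrolysis by T6PP were taken at varied T6P with inhibitor at 0, Ki and 2×Ki. Km and Vmax come from double-reciprocal plots.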

[7] = tested on: Shigella boydii; assay: Inhibition of Shigella boydii T6PP assessed as Vmax for substrate using T6P as substrate by Lineweaver-Burk plot analysis; method in brief: as §2
[8] = tested on: Shigella boydii; assay: Inhibition of Shigella boydii T6PP assessed as Km for substrate using T6P as substrate by Lineweaver-Burk plot analysis; method in brief: as §2
[9] = Inhibition of Salmonella typhimurium T6PP using T6P as substrate by Lineweaver-Burk plot analysis; set-up: species or system Salmonella enterica subsp. enterica serovar Typhimurium; method in brief: as §2
[10] = Inhibition of Ascaris suum T6PP using T6P as substrate by Lineweaver-Burk plot analysis
[11] = Inhibition of Shigella boydii T6PP using T6P as substrate by Lineweaver-Burk plot analysis; method in brief: as §2
[12] = tested on: Ascaris suum; assay: Inhibition of Ascaris suum T6PP assessed as Vmax for substrate using T6P as substrate by Lineweaver-Burk plot analysis; method in brief: as §2
[13] = tested on: Ascaris suum; assay: Inhibition of Ascaris suum T6PP assessed as Km for substrate using T6P as substrate by Lineweaver-Burk plot analysis; method in brief: as §2
[14] = tested on: Salmonella enterica subsp. enterica serovar Typhimurium; assay: Inhibition of Salmonella typhimurium T6PP assessed as Vmax for substrate using T6P as substrate by Lineweaver-Burk plot analysis; method in brief: as §2
[15] = tested on: Salmonella enterica subsp. enterica serovar Typhimurium; assay: Inhibition of Salmonella typhimurium T6PP assessed as Km for substrate using T6P as substrate by Lineweaver-Burk plot analysis; method in brief: as §2

SMILES	Ratio [1]	Ratio [2]	Ratio [3]	Ratio [4]	other results
OC[C@H]1O[C@@H](NC(=S)Nc2ccccc2)[C@H](O)[C@@H](O)[C@@H]1O	0.99	1.09	0.81	0.92	–
CO[C@H]1O[C@H](COS(=O)(=O)O)[C@@H](O)[C@H](O)[C@H]1OCc1ccccc1	0.53	0.95	0.96	1	–
O=Cc1ccccc1O[C@@H]1O[C@H](COS(=O)(=O)O)[C@@H](O)[C@H](O)[C@H]1O	0.79	0.85	0.99	0.96	–
O=S(=O)(O)OC[C@H]1O[C@@H](Oc2ccccc2)[C@H](O)[C@@H](O)[C@@H]1O	0.52	0.81	0.92	0.76	Ki [5]: 800 to 830 µM
CO[C@H]1O[C@H](COS(=O)(=O)O)[C@@H](O)[C@H](OCc2ccccc2)[C@H]1O	0.67	0.99	1.04	0.84	–
O=Cc1cccc(O[C@@H]2O[C@H](COS(=O)(=O)O)[C@@H](O)[C@H](O)[C@H]2O)c1	1.05	0.95	0.78	0.81	–
O=S(=O)(O)OC[C@H]1O[C@H](OCc2ccccc2)[C@H](O)[C@@H](O)[C@@H]1O	0.07	0.47	0.86	0.74	Ki [6]: 160 µM
CCCCCCc1ccc(O[C@@H]2O[C@H](COS(=O)(=O)O)[C@@H](O)[C@H](O)[C@H]2O)cc1	–	–	–	–	Ki [6]: 200 µM; Vmax [7]: 0.534 µM/s; Km [8]: 231 µM; Ki [9]: > 400 µM; Ki [10]: 200 µM; Ki [11]: 140 µM
O=S(=O)(O)OC[C@H]1O[C@H](O)[C@H](O)[C@@H](O)[C@@H]1O	0.93	0.84	0.94	0.75	–
O=S(=O)(O)OC[C@H]1O[C@@H](Oc2cccc(CO)c2)[C@H](O)[C@@H](O)[C@@H]1O	0.69	0.77	0.63	0.46	–
O=S(=O)(O)OC[C@H]1O[C@@H](Oc2ccc(-c3ccccc3)cc2)[C@H](O)[C@@H](O)[C@@H]1O	0.58	0.85	0.9	0.84	Vmax [12]: 0.436 µM/s; Km [13]: 290 µM; Ki [10]: 1800 µM
O=S(=O)(O)OC[C@H]1O[C@@H](Oc2ccccc2CO)[C@H](O)[C@@H](O)[C@@H]1O	0.89	0.73	0.9	0.85	–
OC[C@H]1O[C@@H](Oc2ccccc2)[C@H](O)[C@@H](O)[C@@H]1O	1.12	0.87	1	0.9	–
O=S(=O)(O)OC[C@H]1O[C@@H](Oc2ccc(F)c(F)c2)[C@H](O)[C@@H](O)[C@@H]1O	0.74	0.89	0.88	0.92	–
CCCCCCCCc1ccc(O[C@@H]2O[C@H](COS(=O)(=O)O)[C@@H](O)[C@H](O)[C@H]2O)cc1	0.07	0.01	0.02	0.04	Ki [6]: 60 to 61 µM; Vmax [7]: 0.495 µM/s; Km [8]: 222 µM; Vmax [14]: 0.183 µM/s; Vmax [12]: 0.343 µM/s; Km [15]: 428 µM; Km [13]: 336 µM; Ki [9]: 120 µM; Ki [10]: 180 µM; Ki [11]: 13 µM
COc1cc(C=O)cc(OC)c1O[C@@H]1O[C@H](COS(=O)(=O)O)[C@@H](O)[C@H](O)[C@H]1O	0.55	0.96	0.94	1	–
CO[C@H]1O[C@H](COS(=O)(=O)O)[C@@H](OCc2ccccc2)[C@H](O)[C@H]1O	0.68	0.97	0.99	0.95	–

SMILES	Ratio [1]	Ratio [2]	Ratio [3]	Ratio [4]	other results
O=S(=O)(O)OC[C@H]1O[C@H](O[C@H]2O[C@H](CO)[C@@H](O)[C@H](O)[C@H]2O)[C@H](O)[C@@H](O)[C@@H]1O	0.13	0.01	0.21	0.22	Ki [6]: 80 µM; Ki [9]: 180 µM; Ki [10]: 50 µM; Ki [11]: 330 µM
CO[C@H]1O[C@H](COS(=O)(=O)O)[C@@H](O)[C@H](O)[C@H]1O	0.8	1.04	1.07	1	–
O=[N+]([O-])c1ccc(O[C@@H]2O[C@H](COS(=O)(=O)O)[C@@H](O)[C@H](O)[C@H]2O)cc1	0.64	0.68	0.83	0.77	–
CCCCCCc1ccc(O[C@H]2O[C@H](COS(=O)(=O)O)[C@@H](O)[C@H](O)[C@H]2O)cc1	–	–	–	–	Ki [6]: 80 to 82 µM; Vmax [7]: 0.541 µM/s; Km [8]: 239 µM; Vmax [14]: 0.495 µM/s; Vmax [12]: 0.631 µM/s; Km [15]: 394 µM; Km [13]: 353 µM; Ki [9]: 280 µM; Ki [10]: 350 µM; Ki [11]: 78 µM
OC[C@H]1O[C@@H](n2cc(-c3ccccc3)nn2)[C@H](O)[C@@H](O)[C@@H]1O	0.85	0.9	0.96	1	–
OC[C@H]1O[C@H](O[C@H]2O[C@H](CO)[C@@H](O)[C@H](O)[C@H]2O)[C@H](O)[C@@H](O)[C@@H]1O [TREHALOSE]	0.98	0.88	0.97	1.01	Ki [6]: > 10000 µM
OC[C@H]1O[C@@H](Nc2ccccc2)[C@H](O)[C@@H](O)[C@@H]1O	1	0.77	0.97	0.92	–
CC(=O)Nc1ccc(O[C@@H]2O[C@H](COS(=O)(=O)O)[C@@H](O)[C@H](O)[C@H]2O)cc1	0.87	0.85	0.9	0.88	–
Nc1ccc(O[C@@H]2O[C@H](COS(=O)(=O)O)[C@@H](O)[C@H](O)[C@H]2O)cc1	0.63	0.94	0.74	1.03	–
NS(=O)(=O)OCc1cccc(N[C@@H]2O[C@H](CO)[C@@H](O)[C@H](O)[C@H]2O)c1	1.05	1	0.96	0.85	–
OC[C@H]1O[C@H](Oc2ccccc2)[C@H](O)[C@@H](O)[C@@H]1O	0.96	1	0.97	0.86	–
O=S(=O)(O)OC[C@H]1O[C@@H](n2cc(-c3ccccc3)nn2)[C@H](O)[C@@H](O)[C@@H]1O	0.98	0.97	0.76	0.9	–
O=S(=O)(O)OCc1cccc(O[C@@H]2O[C@H](CO)[C@@H](O)[C@H](O)[C@H]2O)c1	0.59	0.85	0.98	0.8	–
O=S(=O)(O)OC[C@H]1O[C@@H](Oc2ccc(CO)cc2)[C@H](O)[C@@H](O)[C@@H]1O	0.68	0.79	0.76	0.67	–
CCCCCCCCO[C@@H]1O[C@H](COS(=O)(=O)O)[C@@H](O)[C@H](O)[C@H]1O	0.72	0.54	0.9	0.79	–
O=Cc1ccc(O[C@@H]2O[C@H](COS(=O)(=O)O)[C@@H](O)[C@H](O)[C@H]2O)cc1	1	0.87	0.81	1.06	–
O=S(=O)(O)OC[C@H]1O[C@@H](Oc2cccc3ccccc23)[C@H](O)[C@@H](O)[C@@H]1O	0.85	0.8	0.91	0.85	–

From ChEMBL document CHEMBL4004850, “Rational design of reversible inhibitors for trehalose 6-phosphate phosphatases” (Eur J Med Chem, 2017)
